# Assay outcomes as filed in PubChem BioAssay.
# This is a sample that favours compounds with a hit; in the whole collection about 2.4% have one here.
# NPY Y1 blocker = antagonists of human neuropeptide Y receptor Y1; HEK293-CNG Y1 cells, membrane potential fluorescence; NPY at EC95, then isoproterenol; P25929; inhibition, % at 3.6 µM; 1% of 200,000 active;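 active = inhibition above the campaign mean inhibition of all tested compounds plus 3 SD, cut at about 20% in these data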;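 note: 0% = DMSO wells given NPY plus isoproterenol and 100% = isoproterenol alone without NPY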
#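 Assay system: HEK293 cells with Y1 receptor plus CNG channel | Probe or stimulus: NPY (25 nM), isoproterenol (1 µM), Ro 20-1724 (25 µM) | Timing: Compound incubation 1 h at room temperature, readout 45 min post-stimulation | Measured by: Membrane-potential fluorescent dye readout | Benchmarks: High control isoproterenol alone, low control NPY with isoproterenol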
# NPY Y2 blocker = blocks the human neuropeptide Y Y2 receptor; NPY-Y2 expressing cells, antagonist mode; AID 793; 0.99% of 140,000 active; inhibition, % at 2.7 µM; P49146; in the data active = inhibition above about 17%;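 note: 0% = vehicle with agonist challenge and 100% = reference antagonist with challenge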
# S1P4 antag = antagonists of human S1P4 receptor. O95977. S1P4-expressing cells, antagonist mode, reporter read-out. inhibition, % at 4.98 µM. 0.26% of 220,000 active. AID 1510; in the data active = inhibition above about 29%;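 note: 0% = wells stimulated with agonist and 100% = vehicle wells without agonist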
# S1P4 agonist = agonists of human S1P4 receptor; O95977; S1P4-expressing cell line, agonist reporter assay; activation, % at 4.98 µM; 0.35% of 220,000 active; AID 1509; in the data active = activation above about 11%;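 note: 0% = DMSO vehicle and 100% = reference agonist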
# NPY-Y1 PAM-ag = potentiators or agonists of human neuropeptide Y receptor Y1. P25929. 0.37% of 220,000 active. NPY-Y1 expressing cells, potentiator/agonist activation. activation, % at 3.6 µM; in the data active = activation above about 33%, passing the limit was not always enough;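 note: cells stimulated with NPY at EC10 then isoproterenol at EC100; 0% = low agonist plus stimulus and 100% = saturating agonist plus stimulus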
# NPY-Y2 PAM-ag = potentiators or agonists of human neuropeptide Y receptor Y2; P49146; cells expressing NPY-Y2, potentiator/agonist read-out; activation, % at 3.6 µM; 0.45% of 220,000 active; AID 1359; in the data active = activation above about 27%;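 note: cells stimulated with NPY near EC25 plus isoproterenol at EC100; 0% = vehicle plus submaximal agonist and 100% = vehicle plus saturating agonist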
# S1P4 ag conf = confirmation of human S1P4 receptor agonists | AID 1523 | 7% of 740 active | shares compounds with S1P4 agonist | S1P4 agonist cell-based reporter assay | activation, % at 4.98 µM; in the data active = activation above about 12%;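 note: 0% = vehicle and 100% = full reference agonist response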
# S1P1 ag = activates human S1P1, counter-screen for S1P4 agonists; shares compounds with S1P4 agonist; S1P1 agonist cell-based assay, activation; activation, % at 4.98 µM; 4% of 740 active; AID 1563; in the data active = activation above about 21%;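 note: 0% = vehicle wells and 100% = reference agonist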
# Target sequence (P21453 whole entry, looked up): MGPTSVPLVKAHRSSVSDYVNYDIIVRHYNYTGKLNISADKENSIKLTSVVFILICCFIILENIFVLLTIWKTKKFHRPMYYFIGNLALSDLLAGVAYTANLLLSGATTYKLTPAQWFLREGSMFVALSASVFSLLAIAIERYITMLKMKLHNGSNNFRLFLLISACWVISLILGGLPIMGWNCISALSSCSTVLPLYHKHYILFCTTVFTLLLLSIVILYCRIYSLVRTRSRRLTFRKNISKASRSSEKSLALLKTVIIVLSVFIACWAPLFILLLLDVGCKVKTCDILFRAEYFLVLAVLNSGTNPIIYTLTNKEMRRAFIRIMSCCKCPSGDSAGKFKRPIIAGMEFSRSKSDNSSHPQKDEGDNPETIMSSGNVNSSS
# * marks the source's active call; other numbers are inactive results; · = not tested or not shown.
SMILES,NPY Y1 blocker,NPY Y2 blocker,S1P4 antag,S1P4 agonist,NPY-Y1 PAM-ag,NPY-Y2 PAM-ag,S1P4 ag conf,S1P1 ag
Nc1nnc(SCC(=O)OCC(=O)Nc2ccc(Br)cc2)s1,-5,-1,-11,62*,-18,6,-2,-5
Cc1cccc2cc(C#N)c(N3CCN(C)CC3)nc12,15,9,2,0,-54,-33,·,·
O=C(Cc1ncc(C(F)(F)F)cc1Cl)NC1CC1,3,·,-5,2,-1,0,·,·
CCOc1cc(C(N)=O)cc(Cl)c1OCc1ccccc1,6,·,1,24*,-2,-3,-3,-1
CCc1nnc(NC(=O)c2ccc(Cl)c(S(=O)(=O)N3CCc4ccccc4C3)c2)s1,-2,2,-8,20*,-6,11,-2,1
CCCNS(=O)(=O)c1cc(Cl)ccc1OC,0,·,1,17*,8,8,-1,-2
C=CCN(c1ccccc1)S(=O)(=O)c1cccc(C(=O)Nc2nc3ccccc3[nH]2)c1,8,5,-28,22*,-19,-5,-3,-6
Cc1nn(-c2ccccc2)c(C)c1/C=N/Nc1nc2ccccc2[nH]1,8,2,-7,3,9,7,·,·
CCC(=O)Nc1cccc(C(=O)c2ccccc2)c1,1,1,-16,-1,12,7,·,·
O=C(CCCC(=O)NCC1CCCO1)NCC1CCCO1 (configuration not stated),13,-2,2,39*,14,17,-2,0
CCc1cccc(CC)c1NC(=S)N1CCn2cccc2C1c1cccnc1 (configuration not stated),17,8,-10,1,-23,-13,·,·
O=S(=O)(c1ccc(N2CCC(c3ccc(Cl)cc3)=N2)cc1)N(CCO)CCO,-3,2,-22,21*,17,15,21*,69*
CCOc1ccccc1-n1c(SCC(=O)Nc2nccs2)nnc1-c1ccoc1C,17,17,4,19*,-25,-4,-2,4
C/C(=N/O)c1cc(C(C)(C)C)c(O)c(C(C)(C)C)c1,0,2,-9,-5,7,9,·,·
Cc1ccccc1/C=N\NC(=O)c1ccc(Cn2cccn2)o1,3,0,-16,47*,-22,1,-2,-3
COc1ccc(/C=N/NC(=O)C2C3CCCCC32)cc1OC (configuration not stated),-1,·,-7,2,-4,-9,·,·
Cc1ccc(S(=O)(=O)N(C)C)cc1NC(=O)COC(=O)c1n[nH]c(=O)c2ccccc12,5,·,-10,25*,0,-23,0,-3
Cc1cc(C(=O)NCc2cccnc2)no1,-3,2,-9,11*,7,7,-1,-6
COC(=O)c1cc(Cl)c(NC(=O)C(C)C)cc1OC,5,·,-9,1,-14,-5,·,·
C/C(=N\N1CCN(Cc2ccc(Cl)cc2)CC1)c1ccc(F)cc1,·,·,-2,75*,-4,7,-2,4
Cc1cccc(N=Cc2cc3c(cc2[N+](=O)[O-])OCO3)c1,-6,-1,-2,16*,8,7,-1,15
Cc1oc2cc(OC(=O)c3ccco3)ccc2c(=O)c1-c1nc2ccccc2n1C,-3,3,-13,12*,-3,-9,-2,-3
CCN1C(=O)N(CC)C2C1N(CO)C(=O)N2CO (configuration not stated),4,·,-26,3,8,4,·,·
COc1cc(CNCCO)cc(Cl)c1OCc1ccccc1Cl,7,·,11,11*,8,-7,5,-10
Cc1cccc(C)c1Nc1nnc(SCC(=O)c2ccc(Br)s2)s1,4,5,-13,34*,-2,-3,-2,-1
SMILES,NPY Y1 blocker,NPY Y2 blocker,S1P4 antag,S1P4 agonist,NPY-Y1 PAM-ag,NPY-Y2 PAM-ag,S1P4 ag conf,S1P1 ag
O=S(=O)(c1ccc(Oc2ccc(S(=O)(=O)N(CCO)CCO)cc2)cc1)N(CCO)CCO,3,·,-11,-2,7,2,·,·
COc1ccc(COc2ccsc2C(=O)Nc2ccc(Cl)cc2)cc1,11,13,-12,0,-65,-10,·,·
O=S(=O)(NC1=NCCCCC1)c1ccc(Cl)cc1,-1,·,4,0,-6,-16,·,·
O=S(=O)(Cc1ccccc1)N1CCCCC1,10,-1,5,-2,13,-8,·,·
CCc1nnc(NC=C2C(=O)OC(C)(C)OC2=O)s1,2,0,5,18*,-2,0,-1,3
Cc1ccc(S(=O)(=O)NC(C(=O)Oc2ccc3ccc(=O)oc3c2)c2ccccc2)cc1 (configuration not stated),2,2,-4,5,-10,3,·,·
CCC1(CC)Cc2ccccc2C(C2=C(O)CC(C)(C)CC2=O)=N1,8,3,-7,-1,20,6,·,·
O=C(O)c1cccc(NC(=S)NC(NC(=O)c2cccc([N+](=O)[O-])c2)C(Cl)(Cl)Cl)c1 (configuration not stated),·,·,-18,0,9,5,·,·
COc1ccc(N2C(=O)CC(C3CCCO3)C2=O)cc1 (configuration not stated),-3,·,-1,0,14,13,·,·
O=C(CSc1nnc(NC(=O)Cc2ccccc2)s1)NCc1ccco1,0,·,3,17*,-7,5,-3,-3
Clc1ccc(-n2cc(-c3ccc(Br)cc3)[n+]3c2CCCCC3)cc1,·,·,10,1,27,1,·,·
O=C(Cn1c(Cc2ccccc2)nc2ccccc21)NCc1ccc2c(c1)OCO2,1,2,-14,22*,-17,-8,-2,-4
CCCNc1ccc(C(=O)OCC)cc1[N+](=O)[O-],3,·,-9,34*,-9,-1,-2,8
O=C1c2cccc3cc([N+](=O)[O-])cc(c23)C(=O)N1CCN1CCCC1,·,·,-64,24*,19,-8,23*,92*
C=CCn1c(COc2cc(C)ccc2C(C)C)nnc1SCC(=O)c1c(N)n(C)c(=O)n(C)c1=O,-6,0,-7,13*,5,-9,0,1
COc1ccccc1C1(O)CCN(CC(=O)Nc2nc(-c3ccccc3)cs2)CC1,3,·,-15,21*,29,5,-1,4
COc1ccc(CN(C(=O)c2cccs2)c2ccccc2C(=O)O)cc1,·,·,-23,1,9,-1,·,·
Cc1ccc(-n2c(COc3ccccc3)n[nH]c2=S)cc1,0,·,3,0,-1,8,·,·
CN1CCN(CCCNC(=O)c2ccc(CSCc3cccc(Cl)c3)o2)CC1,0,2,-16,2,-6,1,·,·
CCOC(=O)c1ccc(Nc2nc(C(=O)OCC)nc3ccccc23)cc1,2,0,-8,0,8,-3,·,·
COc1ccc(NS(=O)(=O)c2cccc3nonc23)c(OC)c1,0,2,4,0,-8,-2,·,·
COc1ccccc1C1CC(c2ccco2)=NN1S(C)(=O)=O (configuration not stated),6,·,-13,30*,7,11,-2,-6
